From ChEMBL document CHEMBL1141199, “N-benzylisatin sulfonamide analogues as potent caspase-3 inhibitors: synthesis, in vitro activity, and molecular modeling studies” (J Med Chem, 2005)
Values belong to the compound of their own block, whether it stands above or below them.

Assays:
[1] = biological target: T1, Caspase-6 (Homo sapiens, UniProt P55212); assay: Inhibitory activity against caspase 6 using Ac-VEID-AMC substrate
T1 sequence (P55212 whole entry): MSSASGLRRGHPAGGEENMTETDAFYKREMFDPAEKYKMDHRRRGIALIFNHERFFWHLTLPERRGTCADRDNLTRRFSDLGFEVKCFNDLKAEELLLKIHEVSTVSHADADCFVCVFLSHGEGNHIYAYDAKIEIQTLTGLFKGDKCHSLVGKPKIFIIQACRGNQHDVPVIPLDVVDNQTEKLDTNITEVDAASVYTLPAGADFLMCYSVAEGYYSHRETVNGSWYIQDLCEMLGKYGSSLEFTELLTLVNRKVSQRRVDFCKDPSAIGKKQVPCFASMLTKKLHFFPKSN
Outline: (§1)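 Substrates at 10 µM: Ac-DEVD-AMC (caspase-3), Ac-VEID-AMC (caspase-6), Ac-IETD-AMC (caspase-8). Serially diluted inhibitors were preincubated 30 min on ice, then run 1–2 h at 37 °C in 5% final DMSO. AMC fluorescence ex 355/em 460 nm. Duplicates; IC50 averaged over three experiments.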

[2] = biological target: Caspase-8 (Homo sapiens, UniProt Q14790); assay: Inhibitory activity against caspase 8 using Ac-IETD-AMC substrate; outline: as §1
[3] = biological target: T2, Caspase-1 (Homo sapiens, UniProt P29466); assay: Inhibitory activity against caspase 1 using Ac-YVAD-AMC substrate
T2 sequence (P29466 whole entry): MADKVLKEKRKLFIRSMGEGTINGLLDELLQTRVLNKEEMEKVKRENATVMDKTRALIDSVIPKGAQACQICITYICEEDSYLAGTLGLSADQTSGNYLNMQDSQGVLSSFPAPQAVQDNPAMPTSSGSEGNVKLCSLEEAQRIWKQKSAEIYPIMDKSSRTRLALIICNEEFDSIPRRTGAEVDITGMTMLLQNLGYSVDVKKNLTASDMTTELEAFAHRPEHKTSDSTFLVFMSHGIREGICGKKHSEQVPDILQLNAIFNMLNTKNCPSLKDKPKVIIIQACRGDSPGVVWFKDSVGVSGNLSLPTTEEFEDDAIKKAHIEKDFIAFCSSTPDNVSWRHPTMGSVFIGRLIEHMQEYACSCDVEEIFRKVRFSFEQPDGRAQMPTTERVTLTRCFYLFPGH
Outline: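 Substrate solution carried an extra 10 mM 2-mercaptoethanol. Inhibitors in DMSO were preincubated 30 min on ice, then run 1–2 h at 37 °C. AMC was read at ex 355/em 460 nm. Duplicates; IC50 is the mean of three experiments.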

[4] = biological target: T3, Caspase-3 (Homo sapiens, UniProt P42574); assay: Inhibitory activity against caspase 3 using Ac-DEVD-AMC substrate; outline: as §1
T3 sequence (P42574 whole entry): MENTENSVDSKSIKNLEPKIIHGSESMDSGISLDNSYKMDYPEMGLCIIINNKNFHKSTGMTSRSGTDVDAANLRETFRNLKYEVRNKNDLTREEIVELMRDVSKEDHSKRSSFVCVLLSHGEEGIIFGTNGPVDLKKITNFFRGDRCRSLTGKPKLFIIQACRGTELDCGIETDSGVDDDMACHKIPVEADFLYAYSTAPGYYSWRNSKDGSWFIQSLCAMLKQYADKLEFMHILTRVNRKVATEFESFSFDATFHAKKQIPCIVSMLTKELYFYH

[5] = biological target: T4, Caspase-7 (Homo sapiens, UniProt P55210); assay: Inhibitory activity against caspase 7 using Ac-DEVD-AMC substrate
T4 sequence (P55210 whole entry): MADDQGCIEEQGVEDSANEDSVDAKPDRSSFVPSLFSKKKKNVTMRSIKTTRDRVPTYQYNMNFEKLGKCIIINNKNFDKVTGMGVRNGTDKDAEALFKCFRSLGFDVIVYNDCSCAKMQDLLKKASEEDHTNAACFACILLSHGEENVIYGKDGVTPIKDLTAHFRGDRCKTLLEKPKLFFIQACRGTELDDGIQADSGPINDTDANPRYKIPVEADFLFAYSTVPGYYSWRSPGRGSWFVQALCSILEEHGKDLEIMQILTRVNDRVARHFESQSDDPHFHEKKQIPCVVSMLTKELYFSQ
Outline: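 Substrate solution held a further 10 mM 2-mercaptoethanol for full activation. Enzyme was used at a linear-range level. DMSO inhibitor dilutions (5% final) were preincubated 30 min on ice, then run 1–2 h at 37 °C. AMC read at 355/460 nm. Duplicates; IC50 is the mean of three runs.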

Caspase-8, sequence (Q14790 217-374 limits assumed): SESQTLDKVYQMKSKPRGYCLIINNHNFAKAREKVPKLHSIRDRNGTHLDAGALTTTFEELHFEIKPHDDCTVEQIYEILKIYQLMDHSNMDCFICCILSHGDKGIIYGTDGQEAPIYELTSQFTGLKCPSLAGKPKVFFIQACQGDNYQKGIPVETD
Caspase-8, sequence (Q14790 385-479 limits assumed): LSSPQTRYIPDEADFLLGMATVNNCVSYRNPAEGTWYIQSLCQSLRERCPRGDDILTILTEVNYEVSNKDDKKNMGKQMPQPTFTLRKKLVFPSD

Structure (SMILES): O=C1Nc2ccc(S(=O)(=O)N3CCC[C@H]3COc3ccccc3)cc2C1=O
IC50 [1]: > 5 µM
IC50 [2]: > 50 µM
IC50 [3]: > 10 µM

Structure (SMILES): O=C1C(=O)N(Cc2ccccc2)c2ccc(S(=O)(=O)N3CC[C@H]3COc3ccccc3)cc21
IC50 [1]: > 5 µM
IC50 [2]: > 50 µM
IC50 [3]: > 10 µM

Structure (SMILES): O=C1C(=O)N(Cc2ccc(F)cc2)c2ccc(S(=O)(=O)N3CC[C@H]3COc3ccccc3)cc21
IC50 [1]: > 5 µM
IC50 [2]: > 50 µM
IC50 [3]: > 10 µM

Structure (SMILES): COc1ccc(CN2C(=O)C(=O)c3cc(S(=O)(=O)N4CC[C@H]4COc4ccccc4)ccc32)cc1
IC50 [1]: > 5 µM
IC50 [2]: > 50 µM
IC50 [3]: > 50 µM

Structure (SMILES): CN1C(=O)C(=O)c2cc(S(=O)(=O)N3CC[C@H]3COc3ccccc3)ccc21
IC50 [1]: > 5 µM
IC50 [2]: > 50 µM
IC50 [3]: > 10 µM

Structure (SMILES): O=C1C(=O)N(Cc2ccnc(F)c2)c2ccc(S(=O)(=O)N3CC[C@H]3COc3ccccc3)cc21
IC50 [1]: > 5 µM
IC50 [2]: > 50 µM
IC50 [3]: > 50 µM

Structure (SMILES): O=C1C(=O)N(Cc2ccccc2)c2ccc(S(=O)(=O)N3CCC[C@H]3COc3ccccc3)cc21
IC50 [1]: > 5 µM
IC50 [2]: > 50 µM
IC50 [3]: > 10 µM

Structure (SMILES): CC(=O)Oc1ccc(CN2C(=O)C(=O)c3cc(S(=O)(=O)N4CCC[C@H]4COc4ccccc4)ccc32)cc1
IC50 [4]: 12 nM
IC50 [1]: > 5 µM
IC50 [2]: > 50 µM
IC50 [3]: > 50 µM
IC50 [5]: 34.8 nM

Structure (SMILES): CSc1ccc(CN2C(=O)C(=O)c3cc(S(=O)(=O)N4CCC[C@H]4COc4ccccc4)ccc32)cc1
IC50 [4]: 12.4 nM
IC50 [1]: > 5 µM
IC50 [2]: > 50 µM
IC50 [3]: > 50 µM
IC50 [5]: 41 nM

Structure (SMILES): O=C1Nc2ccc(S(=O)(=O)N3CC[C@H]3COc3ccccc3)cc2C1=O
IC50 [1]: > 5 µM
IC50 [2]: > 50 µM
IC50 [3]: > 10 µM

Structure (SMILES): O=C1C(=O)N(Cc2cccc(F)n2)c2ccc(S(=O)(=O)N3CCC[C@H]3COc3ccccc3)cc21
IC50 [1]: > 5 µM
IC50 [2]: > 50 µM
IC50 [3]: > 50 µM

Structure (SMILES): O=C1C(=O)N(Cc2ccccc2)c2ccc(S(=O)(=O)N3CCC[C@H]3COc3cccnc3)cc21
IC50 [4]: 5.2 nM
IC50 [1]: > 5 µM
IC50 [2]: > 50 µM
IC50 [3]: > 10 µM
IC50 [5]: 14.1 nM

Structure (SMILES): O=C1C(=O)N(Cc2ccc(F)nc2)c2ccc(S(=O)(=O)N3CC[C@H]3COc3ccccc3)cc21
IC50 [1]: > 5 µM
IC50 [2]: > 50 µM
IC50 [3]: > 50 µM

Structure (SMILES): O=C1C(=O)N(Cc2ccc(O)cc2)c2ccc(S(=O)(=O)N3CCC[C@H]3COc3ccccc3)cc21
IC50 [1]: > 5 µM
IC50 [2]: > 50 µM
IC50 [3]: > 5 µM

Structure (SMILES): O=C1C(=O)N(Cc2ccccc2F)c2ccc(S(=O)(=O)N3CC[C@H]3COc3ccccc3)cc21
IC50 [1]: > 5 µM
IC50 [2]: > 50 µM
IC50 [3]: > 10 µM

Next, values leading:

IC50 [1]: > 5 µM
IC50 [2]: > 50 µM
IC50 [3]: > 50 µM
Structure (SMILES): O=C1C(=O)N(Cc2ccc(F)nc2)c2ccc(S(=O)(=O)N3CCC[C@H]3COc3ccccc3)cc21

IC50 [1]: > 5 µM
IC50 [2]: > 50 µM
IC50 [3]: > 50 µM
Structure (SMILES): CSc1ccc(CN2C(=O)C(=O)c3cc(S(=O)(=O)N4CC[C@H]4COc4ccccc4)ccc32)cc1

IC50 [1]: > 5 µM
IC50 [2]: > 50 µM
IC50 [3]: > 10 µM
Structure (SMILES): O=C1C(=O)N(Cc2cccc(F)n2)c2ccc(S(=O)(=O)N3CC[C@H]3COc3ccccc3)cc21

IC50 [4]: 23.3 nM
IC50 [1]: > 5 µM
IC50 [2]: > 50 µM
IC50 [3]: > 10 µM
IC50 [5]: 94.9 nM
Structure (SMILES): CN1C(=O)C(=O)c2cc(S(=O)(=O)N3CCC[C@H]3COc3cccnc3)ccc21

IC50 [4]: 14.5 nM
IC50 [1]: > 5 µM
IC50 [2]: > 50 µM
IC50 [3]: > 10 µM
IC50 [5]: 21.8 nM
Structure (SMILES): COc1ccc(CN2C(=O)C(=O)c3cc(S(=O)(=O)N4CCC[C@H]4COc4ccccc4)ccc32)cc1

IC50 [4]: 20.4 nM
IC50 [1]: > 5 µM
IC50 [2]: > 50 µM
IC50 [3]: > 5 µM
IC50 [5]: 142 nM
Structure (SMILES): O=C1Nc2ccc(S(=O)(=O)N3CCC[C@H]3COc3ccncc3)cc2C1=O

IC50 [4]: 8.4 nM
IC50 [1]: > 5 µM
IC50 [2]: > 50 µM
IC50 [3]: > 10 µM
IC50 [5]: 15.1 nM
Structure (SMILES): O=C1C(=O)N(Cc2ccc(F)cc2)c2ccc(S(=O)(=O)N3CCC[C@H]3COc3cccnc3)cc21

IC50 [4]: 58.3 nM
IC50 [1]: > 5 µM
IC50 [2]: > 50 µM
IC50 [3]: > 5 µM
IC50 [5]: 215 nM
Structure (SMILES): O=C1Nc2ccc(S(=O)(=O)N3CCC[C@H]3COc3cccnc3)cc2C1=O

IC50 [4]: 3.9 nM
IC50 [1]: > 5 µM
IC50 [2]: > 50 µM
IC50 [3]: > 10 µM
IC50 [5]: 15.1 nM
Structure (SMILES): COc1ccc(CN2C(=O)C(=O)c3cc(S(=O)(=O)N4CCC[C@H]4COc4cccnc4)ccc32)cc1

IC50 [4]: 12.1 nM
IC50 [1]: > 5 µM
IC50 [2]: > 50 µM
IC50 [3]: > 50 µM
IC50 [5]: 23 nM
Structure (SMILES): O=C1C(=O)N(Cc2ccc(F)cc2)c2ccc(S(=O)(=O)N3CCC[C@H]3COc3ccccc3)cc21

IC50 [1]: > 5 µM
IC50 [2]: > 50 µM
IC50 [3]: > 50 µM
Structure (SMILES): O=C1C(=O)N(Cc2ccnc(F)c2)c2ccc(S(=O)(=O)N3CCC[C@H]3COc3ccccc3)cc21

IC50 [4]: 4.4 nM
IC50 [1]: > 5 µM
IC50 [2]: > 50 µM
IC50 [3]: > 50 µM
IC50 [5]: 23.3 nM
Structure (SMILES): CSc1ccc(CN2C(=O)C(=O)c3cc(S(=O)(=O)N4CCC[C@H]4COc4cccnc4)ccc32)cc1

IC50 [4]: 119 nM
IC50 [1]: > 5 µM
IC50 [2]: > 50 µM
IC50 [3]: > 20 µM
IC50 [5]: 310 nM
Structure (SMILES): CN1C(=O)C(=O)c2cc(S(=O)(=O)N3CCC[C@H]3COc3ccccc3)ccc21
